CFTR F508del cor = F508del CFTR correction, initial screen, CFBE line, single point; CFBE cells, YFP halide quenching; stimulated with forskolin plus potentiator P3; % fluorescence drop versus neutral controls; activity (quench increase), % at 7.58 µM; 350,000 compounds, 0.36% hits; AID 720511, 2013;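 active = mean added fluorescence quench of at least 8% versus neutral control, with both replicates also reaching 8%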;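 also: cells transiently co-express mutant CFTR-F508del with the halide-sensitive YFP; corrector assay measuring rescue of mutant channel to the surface after 24 h compound exposure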
FGF22 binding = binders of human FGF22 protein, primary screen, FGF22 synaptogenesis inhibitor project, biophysical, thermal shift, single point; Fibroblast growth factor 22 (Homo sapiens), Q9HCT0; recombinant FGF22 thermal shift, SYPRO orange fluorescence; percent of sucrose octasulfate shift, DMSO zero; activity (Tm shift, normalised), % at 9.99 µM; 340,000 compounds, 1.5% hits; AID 651658, 2012;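 active = mean Tm shift, scaled 0 neutral to 100 positive control, at about 1.3% or above, every replicate too, limit read from the data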
Target sequence (Q9HCT0 whole entry, looked up): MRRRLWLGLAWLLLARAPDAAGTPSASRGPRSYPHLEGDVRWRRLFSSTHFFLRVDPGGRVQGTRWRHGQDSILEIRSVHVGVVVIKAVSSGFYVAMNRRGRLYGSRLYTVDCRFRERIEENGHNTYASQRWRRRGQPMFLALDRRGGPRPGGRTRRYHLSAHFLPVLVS
dFosB act-1 = activators of delta FosB homodimer, primary screen, biochemical, fluorescence polarization, TAMRA-CDK5 oligo, single point | 340,000 compounds, 0.99% hits | activation, % at 25 µM | purified delta FosB; percent of positive-control signal above neutral wells | Protein FosB (Mus musculus), P13346;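 active = mean activation above about 17%, with every replicate also reaching it, limit read from the data, passing the limit was not always enough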
Target sequence (P13346 whole entry, looked up): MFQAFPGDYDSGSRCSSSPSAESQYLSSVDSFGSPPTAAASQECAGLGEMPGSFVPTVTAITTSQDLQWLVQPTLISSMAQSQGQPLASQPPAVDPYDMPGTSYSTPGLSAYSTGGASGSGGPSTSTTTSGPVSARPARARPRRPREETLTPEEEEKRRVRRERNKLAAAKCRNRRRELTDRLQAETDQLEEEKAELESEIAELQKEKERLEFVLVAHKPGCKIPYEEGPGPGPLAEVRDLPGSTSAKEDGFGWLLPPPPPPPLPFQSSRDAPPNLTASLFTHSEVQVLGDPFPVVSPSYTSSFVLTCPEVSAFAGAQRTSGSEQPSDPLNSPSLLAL
S100A4 MyoIIA = inhibitors of S100A4-myosin IIA peptide binding, primary screen, biochemical, fluorescence polarization, TAMRA-MyoIIA peptide; Protein S100-A4 (Homo sapiens), P26447; inhibition, % at 10.7 µM; 360,000 compounds, 0.14% hits; AID 652163, 2013;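 active = mean inhibition of at least 70% across replicates, with every replicate also reaching that level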
Target sequence (P26447 whole entry, looked up): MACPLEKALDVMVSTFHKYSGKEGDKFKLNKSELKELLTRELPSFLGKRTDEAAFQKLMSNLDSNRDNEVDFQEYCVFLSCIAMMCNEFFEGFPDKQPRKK
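Material: human S100A4 monomer with TAMRA-labelled myosin IIA peptide; buffer or medium: HEPES pH 7.2 with CaCl2, KCl, NaCl, DTT, Triton; compound dosing: one concentration per compound; schedule: 5 min incubation before reading; benchmarks: neutral control DMSO, positive control TFP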
dFosB act-2 = activators of mouse delta FosB DNA binding, confirmation, biochemical, fluorescence polarization, TAMRA-CDK5 oligo, cherry-picked samples; 2,400 tested, under 10 active; purified delta FosB; normalised: neutral wells 0, positive control 100; shares compounds with dFosB act-1; AID 588690, 2011; activation, % at 24.9 µM;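 active = highest replicate activation at or above 34% and every replicate reaching that threshold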;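 also: higher polarization means more probe DNA bound by delta FosB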
An asterisk follows results filed as active; nt = no result given. The list is not random: actives were taken first. Their share in the collection is about 2.2%.

SMILES	CFTR F508del cor	FGF22 binding	dFosB act-1	S100A4 MyoIIA	dFosB act-2
O=c1c2ccc(Cl)cc2[nH]c(=S)n1Cc1cccnc1	nt	nt	19.5*	nt	6.3
COc1ccc(NS(=O)(=O)c2ccc(O)c(NC(=O)c3ccc(S(=O)(=O)N4CCCC4)cc3)c2)cc1	-3.9	0.2	20.3*	-0.5	-0.2
C=C(C)c1cccc(C(C)(C)NC(=O)Nc2ccc(C(C)=O)cc2)c1	nt	nt	-19.0	nt	nt
O=C(NC(=S)Nc1cc(S(=O)(=O)N2CCOCC2)ccc1N1CCOCC1)c1ccco1	-2.4	0.3	-11.9	-3.4	nt
Cc1ccc(C2(C(F)(F)F)NC(=O)N3C(=C2C#N)Nc2ccccc23)cc1 (configuration not stated)	nt	nt	22.8*	nt	6.2
NCCNc1ccc([N+](=O)[O-])c(Sc2nc3ccccc3[nH]2)c1	nt	nt	25.4*	nt	0.1
CCCC(=O)Nc1ccc2c(c1)C(=O)N(C)C[C@@H](OC)[C@@H](C)CN(Cc1ccccc1F)[C@H](C)CO2	-0.1	-0.1	nt	1.1	nt
CCCNC(=O)[C@@H]1[C@@H](CO)[C@@H]2Cn3c(ccc(-c4ccccc4OC)c3=O)[C@H]1N2C(=O)NCCC	-0.2	0.3	nt	2.7	nt
O=C(CCN1C(=O)/C(=C\c2ccc(F)cc2)SC1=S)Nc1ccccc1	4.3	0.0	-1.6	-1.5	nt
Cc1c(Cl)cccc1NC(=O)CC1Oc2ccccc2NC1=O (configuration not stated)	5.0	0.2	23.5*	-5.8	4.7
CC(=O)Nc1nc(-c2cc([N+](=O)[O-])cs2)cs1	-0.7	0.5	29.4*	2.1	-1.9
CCN(CC)Cc1cc2[nH]c3c4ccc(Cl)cc4ncc3c2cc1OC	1.4	-0.2	24.0*	-5.1	5.9
COc1ccc(/C=C(\C#N)C(=O)OCC(=O)NCc2ccco2)cc1	-0.1	-0.2	-14.0	-1.5	nt
O=C(Cn1c2ccccc2c(=O)c2ccccc21)Nc1cccc(F)c1	-0.1	-0.2	37.3*	1.6	3.6
Cc1ccc(C(C)C)c(OCC(=O)NNC(=O)Cn2[nH]c(=O)c3ccccc3c2=O)c1	-1.6	0.3	34.6*	2.1	4.3
O=C(Cn1cc(C(F)(F)F)cc(Cl)c1=O)Nc1cccc(Cl)c1	nt	-0.2	6.4	1.3	nt
O=C(c1cccnc1)N1C[C@@H]2[C@H](c3ccccc31)[C@H](CO)N2CC1CCCCC1	-1.6	-0.8	nt	3.7	nt
Cc1oc2cc(O)ccc2c(=O)c1Oc1ccc2ccccc2c1	nt	nt	-1.9	nt	nt
NC1=NC2(CCC(c3ccccc3)CC2)n2c(nc3ccccc32)N1 (configuration not stated)	nt	nt	34.1*	nt	1.6
C[C@@H]1CN([C@@H](C)CO)S(=O)(=O)c2ccc(C#CC3CC3)cc2O[C@H]1CN(C)C(=O)C1CCC1	-1.1	-0.2	nt	-17.4	nt
COc1ccccc1CC(=O)Nc1ccc([N+](=O)[O-])cc1O	3.0	0.2	24.0*	1.0	-6.3
C[C@H]1CCCCO[C@@H](CN(C)C(=O)Cc2ccccc2)[C@@H](C)CN([C@@H](C)CO)C(=O)c2cc(NS(=O)(=O)c3cn(C)cn3)ccc2O1	1.4	-0.3	nt	16.1	nt
CCc1nonc1NC(=O)c1oc2ccc(C)cc2c1C	2.7	-0.1	15.9	-2.0	nt
Cc1ccc(Sc2cc(Cl)nc(N)n2)cc1	nt	nt	58.3*	nt	3.0
O=C(Nc1cc(Br)ccc1O)c1cc(-c2ccc3c(c2)OCO3)on1	0.3	-0.2	76.6*	9.8	1.0
SMILES	CFTR F508del cor	FGF22 binding	dFosB act-1	S100A4 MyoIIA	dFosB act-2
CNc1ccc([N+](=O)[O-])cc1-c1nc2ccccc2[nH]c1=O	2.4	-0.1	39.7*	-0.7	0.9
CC(=O)Oc1ccc(C(=O)Nc2cccc(NC(=O)c3ccco3)c2)cc1	0.1	0.0	-21.2	-6.4	nt
Cc1ccccc1S(=O)(=O)NCC[C@H]1CC[C@@H](NC(=O)Nc2cccc(Cl)c2)[C@@H](CO)O1	2.0	-0.1	nt	2.6	nt
Cc1ccc(/C=C2\SC(=S)N(CCCC(=O)NNC(=O)c3ccccc3O)C2=O)cc1	-0.2	-0.1	8.5	-8.1	nt
Cc1ccc(NC(=O)COC(=O)Cn2ccc(=O)[nH]c2=O)cc1C	0.5	-0.1	-8.5	10.0	nt
Cc1cc(NC(=O)CSc2nnc(Nc3ccccc3)s2)no1	nt	nt	11.4	nt	nt
COc1cccc(S(=O)(=O)N2CC[C@@H]3[C@H]2c2cc(Br)ccc2N[C@@H]3CO)c1	-3.2	0.0	nt	nt	nt
COc1ccc(/C=C/C(=O)NC(=S)Nc2ccccc2)cc1OC	0.6	-0.2	32.9*	-2.1	-0.3
C[C@H](CO)N1C[C@H](C)[C@H](CN(C)C(=O)Nc2ccc3c(c2)OCO3)Oc2ccc(NC(=O)Nc3ccc(C(F)(F)F)cc3)cc2CC1=O	5.5	0.0	nt	nt	nt
Cc1c(C)c2ccc(OCC(=O)Nc3nccs3)cc2oc1=O	-1.0	0.0	31.5*	-9.2	0.6
COc1ccc(S(=O)(=O)NNC(=O)c2sccc2-n2cccc2)cc1	-0.5	0.2	-5.7	-2.6	nt
CN(C)S(=O)(=O)c1ccc(S(=O)(=O)NCc2ccc3c(c2)OCO3)cc1	0.7	nt	36.4*	-0.1	-6.3
COc1cccc(-c2ccc([C@H]3[C@@H](CO)N4C(=O)CN(C(=O)c5cccnc5)C[C@H]34)cc2)c1	-3.5	-0.4	nt	44.0	nt
Cc1ccc(C(=O)N/N=C\c2ccccc2[N+](=O)[O-])cn1	1.7	0.0	0.5	4.3	nt
CCC(=O)N1[C@@H](CO)[C@H](c2ccccc2)[C@@H]1CN(C)C(=O)CN1CCOCC1	-2.7	0.7	nt	2.8	nt
O=C(Nc1cccc(S(=O)(=O)N2CCCCC2)c1)c1c2c(nc3ccccc13)CCN(Cc1ccccc1)C2	nt	-0.5	51.7*	-10.9	-1.9
COC(=O)c1ccccc1NC(=O)CSc1nnnn1-c1ccc(C)cc1C	nt	nt	30.9*	nt	0.6
COc1ccccc1C1CCN(Cc2ccccc2)CC1	0.4	-0.1	-1.5	-3.2	nt
COc1ccc2cc3c(N)nn(C(=O)c4cccc(F)c4)c3nc2c1	-5.6	-0.1	50.9*	-1.2	-2.3
CC1CCc2c(sc3ncn(CCO)c(=O)c23)C1 (configuration not stated)	-0.9	42.3	-4.6	1.5	nt
CN1CCN(S(=O)(=O)c2ccc(Sc3nc4ccccc4[nH]3)c3nsnc23)CC1	nt	nt	40.4*	nt	-7.9

High-throughput results (PubChem BioAssay)
